Screens as filed in PubChem BioAssay.
Hits are enriched below; roughly 2% of the tested compounds scored in any of these assays.
PAD4 inh: PAD4 (human) enzyme inhibition | recombinant PAD4, RCA probe fluorescence polarization | 0.41% of 330,000 active | inhibition, % at 6.36 µM | Q9UM07;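 active means percent inhibition above a cutoff equal to the mean of all tested compounds plus 3 SD, cut at about 15% in these data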;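 further: 0% = PAD4 with RCA probe and DMSO and 100% = probe without PAD4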
PP5 inh: blocks human protein phosphatase 5 activity; purified PP5c, OMFP substrate fluorescence; P53041; 0.18% of 320,000 active; inhibition, % at 6.7 µM;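 active means inhibition above the campaign's mean inhibition across all tested compounds plus 3 SD, cut at about 9.5% in these data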;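 further: 0% = DMSO only and 100% = 100 µM cantharidin control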
Target sequence (P53041 whole entry, looked up): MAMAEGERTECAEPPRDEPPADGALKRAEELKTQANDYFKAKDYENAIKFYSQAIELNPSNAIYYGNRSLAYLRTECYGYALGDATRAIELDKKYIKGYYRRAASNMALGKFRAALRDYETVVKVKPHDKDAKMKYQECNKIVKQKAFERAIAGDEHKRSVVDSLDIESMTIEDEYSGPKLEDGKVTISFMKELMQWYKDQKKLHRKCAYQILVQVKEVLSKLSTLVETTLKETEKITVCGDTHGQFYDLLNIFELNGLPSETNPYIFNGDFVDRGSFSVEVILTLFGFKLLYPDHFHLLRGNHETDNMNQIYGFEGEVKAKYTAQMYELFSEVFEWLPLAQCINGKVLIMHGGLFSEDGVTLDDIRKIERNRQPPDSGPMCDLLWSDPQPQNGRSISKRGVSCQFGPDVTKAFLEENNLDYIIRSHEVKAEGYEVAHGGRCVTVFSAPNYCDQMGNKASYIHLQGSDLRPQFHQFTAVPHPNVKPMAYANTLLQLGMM
Apaf-1 inh: blocks human Apaf-1 apoptosome activity | O14727 | reconstituted apoptosome caspase-3 activity, DEVD-Rh110 fluorescence | inhibition, % at 20 µM | 0.71% of 330,000 active | AID 489030; active means inhibition of at least 40% at 20 µM;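 further: plate controls were DMSO wells for no effect and DEVD-CHO caspase inhibitor wells for full effect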
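Material: biochemical Apaf-1 apoptosome reconstitution. Medium: Hepes buffer, pH 7.5. Also added: cytochrome c activation, bis-DEVD rhodamine 110 substrate. Timing: 30 min compound preincubation, 50 min activation, room temperature. Measured by: rhodamine 110 fluorescence at Ex 480/Em 540 nm.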
GSTO1 counter: counter-screen for RBBP9 inhibitors: inhibitors of human GSTO1. recombinant GSTO1, activity-based probe fluorescence polarization. 1.1% of 300,000 active. AID 1974. inhibition, % at 5.96 µM. P78417;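 active means inhibition above the campaign mean inhibition plus 3 SD, cut at about 35% in these data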;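 further: 0% = GSTO1-1 with DMSO and 100% = wells lacking GSTO1-1 enzyme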
Fh CTSL1 inh: counter-screen for PFM18AAP inhibitors: inhibitors of F. hepatica cathepsin L1. recombinant F. hepatica cathepsin L1, Z-Leu-Arg-MCA fluorescence. inhibition, % at 5.96 µM. 0.49% of 300,000 active. AID 1906;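 active means inhibition above the mean of all tested compounds plus 3 SD, set per screening campaign, cut at about 17% in these data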;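 further: 0% = plate median of test compound wells and 100% = 1 µM Z-Phe-Ala-diazomethylketone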
UCH37 inh: blocks the human deubiquitinase UCH37; Q9Y5K5; purified proteasome/UCH37, Ub-AMC cleavage fluorescence; inhibition, % (concentration not given with the values); 0.33% of 330,000 active; AID 588478;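 active means mean inhibition over replicate wells above about 20%, limit read from the data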;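 further: 0% = compound-free wells with enzyme and 100% = wells lacking proteasome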
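Test system – human UCH37 enzyme supplied as purified proteasome complex · Incubation – 30 min preincubation with enzyme, 25 min cleavage at room temperature · Detection – AMC fluorescence from Ub-AMC cleavage, excitation 355 nm, emission 460 nm · Benchmarks – no-proteasome wells (full inhibition) and compound-free wells (no inhibition)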
PAD4 FP conf: confirmation of human PAD4 inhibitors. shares compounds with PAD4 inh. inhibition, % at 6.36 µM. recombinant PAD4, RCA probe fluorescence polarization. 28% of 1,200 active. AID 488796;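 active means mean inhibition across replicates above the hit cutoff set by the earlier primary screen, cut at about 15% in these data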;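 further: inhibitors block active-site labeling by the probe so polarization falls; 0% = PAD4 with probe and DMSO and 100% = probe without PAD4 enzyme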
Apaf-1 inh conf2: confirmation of Apaf-1 inhibitors; AID 504614; inhibition, % at 20 µM; 25% of 1,800 active; shares compounds with Apaf-1 inh; reconstituted apoptosome, caspase-3 DEVD-Rh110 fluorescence;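 active means mean inhibition of at least 40% at 20 µM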;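 further: plate controls were DMSO wells for no effect and DEVD-CHO caspase inhibitor control wells for full effect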
Rh110 quench: Rh110 signal interference in Apaf-1 inhibitor counter-screen | Rh110 fluorescence interference, quenched caspase reaction | shares compounds with Apaf-1 inh | activation (fluorescence interference), % at 20 µM | 1,800 tested, under 10 active;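 active means signal rise of 40% or more at 20 µM, treated as a fluorescence artifact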
Fluor interf inh: shows fluorescence interference in the Apaf-1 inhibitor assay format; AID 588538; IC50, µM; 460 tested, under 10 active; shares compounds with Apaf-1 inh; fluorescence interference counterscreen, Apaf-1 assay format; call rule not given here
Starred values were filed as active, the others as inactive; i = inactive; x = not tested or not shown.

SMILES	PAD4 inh	PP5 inh	Apaf-1 inh	GSTO1 counter	Fh CTSL1 inh	UCH37 inh	Apaf-1 inh conf2	Rh110 quench	others
C[C@H]1CCCC=C[C@@H]2C[C@H](O)C[C@H]2[C@H](O)C=CC(=O)O1	x	x	x	x	x	5	x	x
O=[N+]([O-])c1ccc(N2CCCNCC2)c2ncccc12	2	1	45*	7	0	x	18	13
O=S1(=O)N(CCN2CC=C(c3c[nH]c4cc(F)ccc34)CC2)c2cccc3c2N1CCC3	-15	1	51*	-2	-5	0	15	-4
CN(C)c1ccc(C=C2C(=O)NC(=O)NC2=O)cc1[N+](=O)[O-]	-5	0	-2	-3	5	8	x	x
Fc1ccc(C(OCCN2CCCC2)c2ccc(F)cc2)cc1	4	2	8	5	-2	4	x	x
Cc1nc2ccccc2c(=O)n1N=Cc1cc(Br)cc(Br)c1O	x	x	x	x	x	0	x	x
O=C1NC(=O)N(c2ccccc2F)C(=O)/C1=C/c1cn(CC(=O)N2CCOCC2)c2ccccc12	-6	-6	-3	-5	-8	0	x	x
FC(F)(F)c1ccc2c(c1)N(CCCN1CCN(CCCl)CC1)c1ccccc1S2	-5	4	13	2	3	-1	x	x
COC(=O)C1=C(c2ccc(Cl)c(C(F)(F)F)c2)C[C@@H]2CC[C@H]1N2C(=O)NCCOc1ccc(OC)cc1	1	6	40*	x	x	1	19	5
O=P(C(=NO)N1CCOCC1)(N1CCOCC1)N1CCOCC1	x	x	x	x	x	7	x	x
CCC(C)NC(=O)c1c(N)n(CCCOC)c2nc3ccccc3nc12 (configuration not stated)	-5	7	91*	61*	2	i	59*	9	Fluor interf inh=>100
CC(C)Sc1nnc([C@@H](N)Cc2ccccc2)o1	-4	-1	-2	-3	-4	0	x	x
Cc1ccc(-n2c(CNCc3ccc(F)cc3)nc3ccccc3c2=O)cc1	x	x	-4	x	x	4	x	x
COc1ccccc1C=NN=C(N)N[N+](=O)[O-]	x	x	x	x	x	13	x	x
CCCCOCCCn1c(N)c(C(=O)OC(C)COC)c2nc3ccccc3nc21 (configuration not stated)	-4	1	0	25	5	i	x	x
Cc1cc(C=C2C(=O)N(C)C(=S)N(C)C2=O)c(C)n1-c1cccnc1	-4	-1	24	10	4	4	x	x
CCCCCCCCCCCCCCCC[N+](C)(C)C	5	1	85*	6	2	15	46*	15	Fluor interf inh=>100
COCCCn1c(N)c(C(=O)Nc2sc3c(c2C(=O)OC)CCCC3)c2nc3ccccc3nc21	-7	3	90*	3	0	6	26	10
CN1CCN(CCCN2c3ccccc3Sc3ccc(Cl)cc32)CC1	-2	2	57*	-2	2	1	14	6
c1ccc(CCCN2CCN(CCOC(c3ccccc3)c3ccccc3)CC2)cc1	-1	1	51*	0	3	2	18	9
Ic1ccccc1CN[C@@H]1C2CCN(CC2)[C@@H]1C(c1ccccc1)c1ccccc1	5	1	50*	4	-2	-1	13	5
COCCNC(=O)c1c(NC(=O)c2ccco2)n(Cc2ccccc2)c2nc3ccccc3nc12	-10	1	53*	6	1	-114	18	10
Cc1c2ccncc2c(C)c2c1[nH]c1ccccc12	-2	-1	67*	10	7	-6	37	12
CC(CCc1c[nH]c2ccccc12)=NO	x	x	x	x	x	1	x	x
COc1cc2c3cc1Oc1c(OC)c(OC)cc4c1[C@H](Cc1ccc(cc1)Oc1cc(ccc1O)C[C@H]3N(C)CC2)N(C)CC4	1	x	8	x	x	5	x	x
SMILES	PAD4 inh	PP5 inh	Apaf-1 inh	GSTO1 counter	Fh CTSL1 inh	UCH37 inh	Apaf-1 inh conf2	Rh110 quench	others
N#CC1(c2ccccc2)CCN(C2CC(=O)N(c3ccc(F)cc3)C2=O)CC1 (configuration not stated)	18*	4	-12	3	0	-1	x	x	PAD4 FP conf=3
O=[N+]([O-])c1ccc(NCc2ccc(Cl)cc2)c2ccncc12	-16	2	79*	3	1	4	12	-3
NCCc1ccc(OCc2ccccc2)c(OCc2ccccc2)c1	-3	1	46*	x	x	3	2	1
COC(=O)C1=C(c2cccc(OCc3ccccc3)c2)C[C@@H]2CC[C@H]1N2C(=O)NC1CCN(Cc2ccccc2)CC1	-1	3	48*	x	x	4	11	4
CCc1ccccc1N1C(=O)/C(=C/c2ccc(N3CCN(C)CC3)o2)C(=O)NC1=S	-5	2	15	5	3	16	x	x
COc1cc2c3c(c1OC)Oc1ccc(cc1)C[C@H]1c4c(cc(OC)c(OC)c4Oc4ccc(cc4)C[C@@H]3N(C)CC2)CCN1C	-7	x	45*	x	x	1	15	-2
CN(C)C(=O)ON=C(N)COc1ccc(C(C)(C)C)cc1	x	x	x	x	x	1	x	x
CC1(C)CC(n2[nH]c(=O)c3c2NC(=O)CSC3c2ccccc2)CCO1 (configuration not stated)	-6	3	-7	15	-3	4	x	x
O=[N+]([O-])c1ccc(NCCCN2CCOCC2)c2ncccc12	2	-1	40*	-4	0	12	6	2
COCCCn1c(N)c(C(=O)OC(C)COC)c2nc3ccccc3nc21 (configuration not stated)	-9	1	74*	12	1	i	8	9
O=C1CC(c2ccccc2)CN1 (configuration not stated)	-1	-1	-13	8	-1	1	x	x
COCCCn1c(N)c(C(=O)Nc2ccccc2)c2nc3ccccc3nc21	0	2	51*	6	1	-18	25	9
CN1CCN(c2nc3ccccn3c(=O)c2C=C2C(=O)N(C)C(=O)N(C)C2=O)CC1	-1	0	-7	2	1	5	x	x
